This note sets out measurements from ChEMBL document CHEMBL2311334, “Synthesis and evaluation of 8-oxoadenine derivatives as potent Toll-like receptor 7 agonists with high water solubility” (Bioorg Med Chem Lett, 2013).

Data set [1] in a line: Aqueous solubility in pH 7.4 buffer. It counts as physicochemical. In outline:
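Solubility measured in pH 7.4 buffer.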

The target of data set [2] is T1, Toll-like receptor 7 (Homo sapiens, UniProt Q9NYK1).
T1 sequence (Q9NYK1 whole entry): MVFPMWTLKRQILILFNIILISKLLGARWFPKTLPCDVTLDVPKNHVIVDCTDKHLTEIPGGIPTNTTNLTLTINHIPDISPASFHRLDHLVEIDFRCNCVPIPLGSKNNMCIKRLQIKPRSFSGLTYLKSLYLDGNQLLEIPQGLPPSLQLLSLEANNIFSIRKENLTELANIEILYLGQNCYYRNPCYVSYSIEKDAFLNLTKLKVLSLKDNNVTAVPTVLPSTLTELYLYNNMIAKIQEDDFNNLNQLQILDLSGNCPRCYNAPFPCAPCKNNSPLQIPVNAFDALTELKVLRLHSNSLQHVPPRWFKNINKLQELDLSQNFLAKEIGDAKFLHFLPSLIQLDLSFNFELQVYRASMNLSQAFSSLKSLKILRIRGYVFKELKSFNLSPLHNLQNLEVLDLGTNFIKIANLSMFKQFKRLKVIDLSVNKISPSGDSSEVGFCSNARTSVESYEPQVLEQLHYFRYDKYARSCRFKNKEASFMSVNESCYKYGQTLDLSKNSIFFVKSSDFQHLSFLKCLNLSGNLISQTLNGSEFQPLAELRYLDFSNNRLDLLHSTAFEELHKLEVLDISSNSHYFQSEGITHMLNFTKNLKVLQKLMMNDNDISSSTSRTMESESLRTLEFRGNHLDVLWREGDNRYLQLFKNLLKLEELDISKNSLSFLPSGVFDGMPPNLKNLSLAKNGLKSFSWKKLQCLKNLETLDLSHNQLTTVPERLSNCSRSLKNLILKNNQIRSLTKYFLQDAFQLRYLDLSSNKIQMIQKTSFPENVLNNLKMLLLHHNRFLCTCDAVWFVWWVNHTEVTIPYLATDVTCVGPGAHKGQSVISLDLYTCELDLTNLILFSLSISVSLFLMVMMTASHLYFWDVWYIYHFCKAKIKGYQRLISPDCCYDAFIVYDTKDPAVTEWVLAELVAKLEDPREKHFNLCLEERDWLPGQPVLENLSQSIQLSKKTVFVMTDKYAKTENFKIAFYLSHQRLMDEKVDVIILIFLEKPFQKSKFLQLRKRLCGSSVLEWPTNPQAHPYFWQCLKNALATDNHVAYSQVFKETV
The data set can be described thus: Agonist activity at human TLR7 expressed in HEK293 cells by NFkappaB SEAP reporter gene assay. It counts as cell-based. In outline:
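HEK293 cells stably transfected with human TLR7 plus an NF-κB-driven SEAP reporter. EC50 taken from reporter read-out, given as the mean of two independent experiments.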

The target of data set [3] is T2, Toll-like receptor 7 (Mus musculus, UniProt P58681).
T2 sequence (P58681 whole entry): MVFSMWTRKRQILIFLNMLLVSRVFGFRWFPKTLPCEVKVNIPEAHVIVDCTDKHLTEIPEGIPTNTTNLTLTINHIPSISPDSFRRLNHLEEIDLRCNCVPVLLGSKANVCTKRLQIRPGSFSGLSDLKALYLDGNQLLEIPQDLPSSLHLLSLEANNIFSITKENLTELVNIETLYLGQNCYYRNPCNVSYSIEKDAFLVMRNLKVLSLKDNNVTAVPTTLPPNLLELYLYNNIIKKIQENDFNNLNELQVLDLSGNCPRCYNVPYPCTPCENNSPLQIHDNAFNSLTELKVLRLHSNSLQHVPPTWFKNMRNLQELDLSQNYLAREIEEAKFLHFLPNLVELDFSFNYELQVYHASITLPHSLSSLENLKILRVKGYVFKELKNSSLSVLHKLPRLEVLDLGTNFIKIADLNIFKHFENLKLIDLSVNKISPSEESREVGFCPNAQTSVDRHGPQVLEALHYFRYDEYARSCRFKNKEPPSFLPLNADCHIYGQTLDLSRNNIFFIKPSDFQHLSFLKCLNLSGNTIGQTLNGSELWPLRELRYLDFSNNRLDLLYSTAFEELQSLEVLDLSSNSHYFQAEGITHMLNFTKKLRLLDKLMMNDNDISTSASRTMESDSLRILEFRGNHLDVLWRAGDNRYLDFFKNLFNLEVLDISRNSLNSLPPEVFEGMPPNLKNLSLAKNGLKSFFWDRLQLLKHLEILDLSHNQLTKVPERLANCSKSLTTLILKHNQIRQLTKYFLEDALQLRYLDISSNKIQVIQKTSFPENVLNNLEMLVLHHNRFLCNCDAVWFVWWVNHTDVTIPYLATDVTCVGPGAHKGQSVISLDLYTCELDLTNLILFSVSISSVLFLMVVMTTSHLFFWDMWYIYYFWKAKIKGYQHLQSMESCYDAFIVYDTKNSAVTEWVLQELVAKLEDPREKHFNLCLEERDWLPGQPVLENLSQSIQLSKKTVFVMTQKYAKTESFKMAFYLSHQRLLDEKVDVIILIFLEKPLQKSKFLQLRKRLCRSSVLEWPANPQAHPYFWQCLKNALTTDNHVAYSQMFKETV
Briefly: Agonist activity at mouse TLR7.

The subject of data set [4] is Mus musculus. The data set can be described thus: Increase in IFN level in Balb/c mouse plasma at 10 mg/kg, iv measured after 6 hrs post dose by L929 cells and VSV based bioassay. It counts as functional. The procedure, abridged:
(§1)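 Female Balb/c mice were given a single intravenous dose of test compound. Plasma interferon was sampled 6 h post dose and quantified by a bioassay using L929 cells challenged with vesicular stomatitis virus, with values reported in IU/mL.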

The nature of data set [5]: Antitumor activity against mouse HM1 cells xenografted in B6C3F1 mouse assessed as inhibition of lung metastasis at 1 mg/kg, iv administered biweekly starting on day 1 post tumor xenografting measured on day 35 post tumor xenografting. It counts as functional. The conditions noted are these: in the assay text read “starting on day 11 post” for “starting on day 1 post”. In outline:
(§2)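 HM-1 ovarian cancer cells injected subcutaneously into B6C3F1 mice on day 0. Primary tumor surgically removed under isoflurane on day 10. Compound given intravenously twice weekly from day 11. Lung metastases counted on day 35 and expressed as % inhibition. Six mice per group, mean ± SD. Significance versus vehicle by Wilcoxon test.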

The nature of data set [6]: Antitumor activity against mouse HM1 cells xenografted in B6C3F1 mouse assessed as inhibition of lung metastasis at 10 mg/kg, iv administered biweekly starting on day 1 post tumor xenografting measured on day 35 post tumor xenografting. It counts as functional. The conditions noted are these: in the assay text read “starting on day 11 post” for “starting on day 1 post”. In outline:
as §2

Data set [7] is described as follows: Potency index, ratio of antitumor activity of 852A to test compound against mouse HM1 cells xenografted in B6C3F1 mouse. It counts as functional.
Data set [8] relates to Mus musculus. The data set can be described thus: Increase in IFN level in Balb/c mouse plasma at 1 mg/kg, iv measured after 6 hrs post dose by L929 cells and VSV based bioassay. Type of data set: functional. The procedure, abridged:
as §1

Data set [9] addresses T3, Toll-like receptor 7 (Homo sapiens) (UniProt Q9NYK1).
T3 sequence (whole entry): T1 sequence (Q9NYK1 whole entry)
The data set can be described thus: Potency index, ratio of EC50 of 852A to EC50 of test compound for human TLR7 expressed in HEK293 cells by NFkappaB SEAP reporter gene assay. Type of data set: cell-based. Background: Reporter assays use an easily measured gene product as a stand-in for the process of interest.

The nature of data set [10]: Half life in Balb/c mouse at 1 mg/kg, iv. Set-up: dose 1 mg/kg, route intravenous. Type of data set: ADME, organism-based. Particulars: in vivo. In outline:
(§3)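 Female Balb/c mice dosed intravenously at 1 mg/kg. Vdss and T1/2 calculated from this PK study.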

Data set [11] in a line: Antitumor activity against mouse HM1 cells xenografted in B6C3F1 mouse assessed as inhibition of lung metastasis at 0.1 mg/kg, iv administered biweekly starting on day 1 post tumor xenografting measured on day 35 post tumor xenografting. Type of data set: functional. The conditions noted are these: in the assay text read “starting on day 11 post” for “starting on day 1 post”. In outline: as §2

Data set [12] is described as follows: Antitumor activity against mouse HM1 cells xenografted in B6C3F1 mouse assessed as inhibition of lung metastasis at 1 mg/kg, iv administered biweekly starting on day 11 post tumor xenografting measured on day 35 post tumor xenografting.
The nature of data set [13]: Volume of distribution at steady state in Balb/c mouse at 1 mg/kg, iv. Type of data set: ADME, organism-based. Details: dose 1 mg/kg, route intravenous. Particulars: in vivo, read-out: Vdss. In outline: as §3

By solubility is commonly meant the dissolved amount per volume that the medium holds. Low readings indicate a poorly soluble substance, high ones a readily soluble substance. One may read the EC50 as the concentration at which the effect is half-maximal. In general, inhibition in vivo refers to the change of the read-out against control, counted positive when it falls. A word on the half-life: it is the time in which the quantity being followed falls by half. High values mean slow loss, low ones fast loss.

Converted amounts (≈) assume the structure as drawn. Bounds are passed on as bounds.

In data set [1], `CCCCNc1nc(N)c2[nH]c(=O)n(Cc3ccc(CN4CCCCC4)cc3)c2n1` showed a solubility of 0.019 mg/mL (≈ 46.4 µM). It took 0.0076 µM to reach a half-maximal effect in data set [2] (EC50).

`CCCCNc1nc(N)c2[nH]c(=O)n(Cc3ccc(OCCNC)nc3)c2n1` returned an EC50 in [2] of 0.166 µM.

In turn, `CCCCNc1nc(N)c2[nH]c(=O)n(Cc3ccc(N4CCC(N(C)C)C4)nc3)c2n1` (configuration not stated) showed a solubility in data set [1] of 0.053 mg/mL (≈ 125 µM). In [2], this compound showed an EC50 of 0.0074 µM.

As to `CCCCNc1nc(N)c2nc(O)n(Cc3ccc(OC)nc3)c2n1`, the solubility in data set [1] is under 0.001 mg/mL. Besides, the EC50 in data set [2] is 0.0281 µM.

Regarding `CCCCNc1nc(N)c2[nH]c(=O)n(Cc3ccc(OCCCCN(C)C)nc3)c2n1`, the solubility in data set [1] turned out to be 0.35 mg/mL (≈ 817 µM). The compound further registered a concentration for a half-maximal effect (EC50) in data set [2] of 0.0152 µM.

For `CCCCNc1nc(N)c2[nH]c(=O)n(Cc3ccc(N4CCN(C)CC4)nc3)c2n1`, the concentration in solution in data set [1] (solubility) came to 0.007 mg/mL (≈ 17 µM). A half-maximal response in data set [2] (EC50) required 0.0054 µM.

The compound `CCCCNc1nc(N)c2[nH]c(=O)n(Cc3ccc(N(C)CCCN(C)C)nc3)c2n1` displayed a solubility in data set [1] of 0.725 mg/mL (≈ 1700 µM). Moreover, in data set [2], the EC50 is 0.0728 µM.

Consider `CCCCNc1nc(N)c2[nH]c(=O)n(Cc3ccc(CN4CCN(C)CC4)cc3)c2n1`, for which, in data set [1], the solubility was determined as 0.108 mg/mL (≈ 254 µM). The compound also yielded an EC50 in data set [2] of 0.007 µM.

`CCCCNc1nc(N)c2[nH]c(=O)n(Cc3ccc(OCCN4CCOCC4)nc3)c2n1`: the concentration in solution in [1] (solubility) came to 0.034 mg/mL (≈ 76.8 µM). The compound further came in with an EC50 in data set [2] of 0.0502 µM.

In data set [1], `CCCCNc1nc(N)c2[nH]c(=O)n(Cc3ccc(CN(C)C)cc3)c2n1` displayed a solubility of 0.098 mg/mL (≈ 265 µM). In data set [2], this compound displayed a concentration giving a half-maximal response (EC50) of 0.0093 µM.

`CCCCNc1nc(N)c2[nH]c(=O)n(Cc3ccc(N4CCNCC4)nc3)c2n1`: the solubility in data set [1] is 0.063 mg/mL (≈ 158 µM). In addition, in data set [2], a half-maximal response (EC50) required 0.0485 µM.

Regarding `CCCCNc1nc(N)c2[nH]c(=O)n(Cc3ccc(N4CCC(N(C)C)CC4)nc3)c2n1`, in data set [1], the solubility came to 0.071 mg/mL (≈ 162 µM). In [2], this compound displayed a 50% effective concentration (EC50) of 0.0094 µM.

On to `CCc1nc2c(N)nc3ccccc3c2n1CCCCNS(C)(=O)=O` [CPG-52852], for which the EC50 in data set [3] came out at 6.22 µM; in data set [2] it was 2.66 µM. The Activity in [4] came out at 19 IU/ml. Also, the inhibition in vivo at 1 mg/kg in data set [5] came out at 6%. Further, the inhibition in vivo at 10 mg/kg in [6] turned out to be 55%.

The compound `CCCCNc1nc(N)c2[nH]c(=O)n(Cc3ccc(OCCCN(C)C)nc3)c2n1` came in with a solubility in data set [1] of 0.288 mg/mL (≈ 695 µM).

With `CCCCNc1nc(N)c2[nH]c(=O)n(Cc3ccc(CN4CCOCC4)cc3)c2n1`, in data set [1], the solubility came out at 0.008 mg/mL (≈ 19.4 µM). In data set [2], this compound had an EC50 of 0.058 µM.

`CCCCNc1nc(N)c2[nH]c(=O)n(Cc3cccc(CN4CCCCC4)c3)c2n1` displayed an EC50 in [2] of 0.0301 µM.

For the compound `CCCCNc1nc(N)c2nc(O)n(Cc3ccc(C)nc3)c2n1`, the solubility in [1] was under 0.001 mg/mL. In addition, the concentration giving a half-maximal response (EC50) in data set [2] was 0.032 µM.

Turning to `CCCCNc1nc(N)c2[nH]c(=O)n(Cc3ccc(OCCN(C)C)nc3)c2n1`, the Ratio in data set [7] is over 100. This compound also yielded a solubility in data set [1] of 0.372 mg/mL (≈ 929 µM). In [8], the Activity turned out to be 840 IU/ml. In addition, the EC50 in [3] came to 0.0046 µM; in data set [2] it was 0.0072 µM. The Ratio EC50 in data set [9] was 370. Besides, the half-life in data set [10] is 1.3 h. Further, in data set [11], the inhibition in vivo at 0.1 mg/kg is 78%. Also, in data set [12], the inhibition in vivo at 1 mg/kg turned out to be 100%. The Vd in [13] was 6.6 L/kg.

As to `CCCCNc1nc(N)c2nc(O)n(Cc3ccc(C)cc3)c2n1`, the solubility in data set [1] is under 0.001 mg/mL. The midpoint of the response in data set [2], the EC50, lay at 0.166 µM.

In data set [2], `CCCCNc1nc(N)c2[nH]c(=O)n(Cc3cccc(CN4CCN(C)CC4)c3)c2n1` had an EC50 of 0.13 µM.
